Assay results: ChEMBL document CHEMBL1255392, “Pharmacokinetics of acyclovir and its metabolites in cerebrospinal fluid and systemic circulation after administration of high-dose valacyclovir in subjects with normal and impaired renal function” (Antimicrob Agents Chemother, 2010)
Blank lines part the entries; values can stand above or below the compound they belong to.

Assays:
Homo sapiens [1] = experiment: Drug level in human plasma with normal renal function assessed as 8-OH acyclovir level at 2000 mg, po every 6 hrs measured after fifth dose by LC/MS; type: ADME, organism-based; conditions: in vivo, read-out: Drug uptake
In short: (§1)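 Six volunteers with normal renal function fasted from 8 h before to 2 h after the fifth dose. Intrathecal-catheter CSF and venous blood were sampled at 0–8 h and stored at −70°C. Noncompartmental Cmax, tmax and AUCτ (0–6 h) were derived; Cavg = AUCτ/τ.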

Homo sapiens [2] = experiment: Drug level in human plasma with chronic kidney disease assessed as 8-OH acyclovir level at 1500 mg, po every 12 hrs measured after fifth dose by LC/MS; type: ADME, organism-based; conditions: in vivo, read-out: Drug uptake
In short: (§2)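 Three CKD adults (CrCl ~15–30 ml/min) fasted around the final dose. Lumbar intrathecal catheter CSF and EDTA venous blood were taken predose and at 0.5–8 h plus 12 h, then stored at −70°C. Metabolites in serum/CSF were measured by SPE with isotope-labelled internal standards, reversed-phase HPLC and positive-ion MRM MS.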

Homo sapiens [3] = experiment: Drug level in human CSF with normal renal function assessed as 8-OH acyclovir level at 2000 mg, po every 6 hrs measured after fifth dose by LC/MS; type: ADME, organism-based; conditions: in vivo, read-out: Drug uptake; in short: as §1
Homo sapiens [4] = experiment: Drug level in human CSF with chronic kidney disease assessed as 8-OH acyclovir level at 1500 mg, po every 12 hrs measured after fifth dose by LC/MS; type: ADME, organism-based; conditions: in vivo, read-out: Drug uptake; in short: as §2
Homo sapiens [5] = experiment: Cmax in human systemic circulation with normal renal function assessed as 8-OH-ACV level at 2000 mg, po every 6 hrs measured after fifth dose by LC/MS; type: ADME, organism-based; set-up: dose 2000 mg, route oral; conditions: in vivo; in short: as §1
Homo sapiens [6] = experiment: Cmax in human CSF with normal renal function assessed as 8-OH-ACV level at 2000 mg, po every 6 hrs measured after fifth dose by LC/MS; type: ADME, organism-based, Cerebrospinal fluid; set-up: dose 2000 mg, route oral; conditions: in vivo; in short: as §1
Homo sapiens [7] = experiment: Cmax in human systemic circulation with chronic kidney disease assessed as 8-OH-ACV level at 1500 mg, po every 12 hrs measured after fifth dose by LC/MS; type: ADME, organism-based; set-up: dose 1500 mg, route oral; conditions: in vivo; in short: as §2
Homo sapiens [8] = experiment: Cmax in human CSF with chronic kidney disease assessed as 8-OH-ACV level at 1500 mg, po every 12 hrs measured after fifth dose by LC/MS; type: ADME, organism-based, Cerebrospinal fluid; set-up: dose 1500 mg, route oral; conditions: in vivo; in short: as §2
Homo sapiens [9] = experiment: Tmax in human systemic circulation with normal renal function assessed as 8-OH-ACV level at 2000 mg, po every 6 hrs measured after fifth dose by LC/MS; type: ADME, organism-based; conditions: in vivo; in short: as §1
Homo sapiens [10] = experiment: Tmax in human CSF with normal renal function assessed as 8-OH-ACV level at 2000 mg, po every 6 hrs measured after fifth dose by LC/MS; type: ADME, organism-based, Cerebrospinal fluid; conditions: in vivo; in short: as §1
Homo sapiens [11] = experiment: Tmax in human systemic circulation with chronic kidney disease assessed as 8-OH-ACV level at 1500 mg, po every 12 hrs measured after fifth dose by LC/MS; type: ADME, organism-based; conditions: in vivo; in short: as §2
Homo sapiens [12] = experiment: Tmax in human CSF with chronic kidney disease assessed as 8-OH-ACV level at 1500 mg, po every 12 hrs measured after fifth dose by LC/MS; type: ADME, organism-based, Cerebrospinal fluid; conditions: in vivo; in short: as §2
Homo sapiens [13] = experiment: AUC (0 to 6 hrs) in human systemic circulation with normal renal function assessed as 8-OH-ACV level at 2000 mg, po every 6 hrs measured after fifth dose by LC/MS; type: ADME, organism-based, Plasma; set-up: dose 2000 mg, time < 6 hr, route oral; conditions: in vivo; in short: as §1
Homo sapiens [14] = experiment: AUC (0 to 6 hrs) in human CSF with normal renal function assessed as 8-OH-ACV level at 2000 mg, po every 6 hrs measured after fifth dose by LC/MS; type: ADME, organism-based; set-up: dose 2000 mg, time < 6 hr, route oral; conditions: in vivo; in short: as §1
Homo sapiens [15] = experiment: AUC (0 to 12 hrs) in human systemic circulation with chronic kidney disease assessed as 8-OH-ACV level at 1500 mg, po every 12 hrs measured after fifth dose by LC/MS; type: ADME, organism-based; set-up: dose 1500 mg, time < 12 hr, route oral; conditions: in vivo; in short: as §2
Homo sapiens [16] = experiment: AUC (0 to 12 hrs) in human CSF with chronic kidney disease assessed as 8-OH-ACV level at 1500 mg, po every 12 hrs measured after fifth dose by LC/MS; type: ADME, organism-based; set-up: dose 1500 mg, time < 12 hr, route oral; conditions: in vivo; in short: as §2
Homo sapiens [17] = experiment: Ratio of Cmax in human CSF to Cmax in human plasma with normal renal function assessed as 8-OH-ACV level at 2000 mg, po every 6 hrs measured after fifth dose by LC/MS; type: ADME, organism-based
In short: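 For each normal-renal-function subject, the metabolite CSF Cmax was divided by the serum Cmax from samples taken 0–8 h after the fifth dose. Both were measured by LC/MS with isotope-labelled internal standards, and the ratio is given as mean ± SD.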

Homo sapiens [18] = experiment: Ratio of Cmax in human CSF to Cmax in human plasma with chronic kidney disease assessed as 8-OH-ACV level at 1500 mg, po every 12 hrs measured after fifth dose by LC/MS; type: ADME, organism-based
[19] = Drug level in human plasma with normal renal function at 2000 mg, po every 6 hrs measured after fifth dose by radioimmunoassay; type: ADME, organism-based; conditions: read-out: Drug uptake
In short: (§3)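 Six subjects with normal renal function took valacyclovir 2,000 mg orally every 6 h for 5 doses, fasting from 8 h before to 2 h after the fifth dose. Plasma was drawn at 0, 0.5, 1, 1.5, 2, 3, 4, 6 and 8 h. Acyclovir was measured by scintillation proximity radioimmunoassay (LLQ 14.1 ng/ml). Noncompartmental analysis gave AUC over 0–6 h, Cmax and tmax, with Cavg = AUCτ/τ.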

[20] = Drug level in human plasma with chronic kidney disease at 1500 mg, po every 12 hrs measured after fifth dose by radioimmunoassay; type: ADME, organism-based; conditions: read-out: Drug uptake
In short: (§4)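 Three chronic kidney disease subjects (CrCl ∼15 to 30 ml/min) took valacyclovir 1,500 mg orally every 12 h for 5 doses, fasting from 8 h before to 2 h after the fifth dose. Plasma was drawn at 0, 0.5, 1, 1.5, 2, 3, 4, 6, 8 and 12 h. Acyclovir was measured by scintillation proximity radioimmunoassay.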

[21] = Drug level in human CSF with normal renal function at 2000 mg, po every 6 hrs measured after fifth dose by radioimmunoassay; type: ADME, organism-based; conditions: read-out: Drug uptake
In short: (§5)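 Normal-renal-function subjects (n=6) took an oral dose every 6 h for 5 doses. Serial lumbar-catheter CSF was collected on ice predose through 8 h after the last dose. Acyclovir was assayed by scintillation proximity radioimmunoassay validated for CSF (range 1.4–90 ng/ml; 1:10 dilution; LLQ 14.1 ng/ml). Cmax, tmax and AUCτ over 0–6 h were computed noncompartmentally.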

[22] = Drug level in human CSF with chronic kidney disease at 1500 mg, po every 12 hrs measured after fifth dose by radioimmunoassay; type: ADME, organism-based; conditions: read-out: Drug uptake
In short: (§6)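 CKD subjects (n=3) received an oral dose every 12 h for 5 doses. CSF was drawn through an indwelling lumbar catheter predose and at 0.5, 1, 1.5, 2, 3, 4, 6, 8 and 12 h after the fifth dose. Acyclovir was quantified by automated scintillation proximity radioimmunoassay with a monoclonal antibody; the standard curve was 1.4–90 ng/ml and LLQ 14.1 ng/ml. Noncompartmental parameters were calculated over 0–12 h.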

[23] = Cmax in human systemic circulation with normal renal function at 2000 mg, po every 6 hrs measured after fifth dose by radioimmunoassay; type: ADME, organism-based; set-up: dose 2000 mg, route oral; conditions: plasma; in short: as §3
[24] = Cmax in human CSF with normal renal function at 2000 mg, po every 6 hrs measured after fifth dose by radioimmunoassay; type: ADME, organism-based, Cerebrospinal fluid; set-up: dose 2000 mg, route oral; in short: as §5
[25] = Cmax in human systemic circulation with chronic kidney disease at 1500 mg, po every 12 hrs measured after fifth dose by radioimmunoassay; type: ADME, organism-based; set-up: dose 1500 mg, route oral; conditions: plasma; in short: as §4
[26] = Cmax in human CSF with chronic kidney disease at 1500 mg, po every 12 hrs measured after fifth dose by radioimmunoassay; type: ADME, organism-based, Cerebrospinal fluid; set-up: dose 1500 mg, route oral; in short: as §6
[27] = Tmax in human systemic circulation with normal renal function at 2000 mg, po every 6 hrs measured after fifth dose by radioimmunoassay; type: ADME, organism-based; conditions: plasma; in short: as §3
[28] = Tmax in human CSF with normal renal function at 2000 mg, po every 6 hrs measured after fifth dose by radioimmunoassay; type: ADME, organism-based, Cerebrospinal fluid; in short: as §5
[29] = Tmax in human systemic circulation with chronic kidney disease at 1500 mg, po every 12 hrs measured after fifth dose by radioimmunoassay; type: ADME, organism-based; conditions: plasma; in short: as §4
[30] = Tmax in human CSF with chronic kidney disease at 1500 mg, po every 12 hrs measured after fifth dose by radioimmunoassay; type: ADME, organism-based, Cerebrospinal fluid; in short: as §6
[31] = AUC (0 to 6 hrs) in human systemic circulation with normal renal function at 2000 mg, po every 6 hrs measured after fifth dose by radioimmunoassay; type: ADME, organism-based; set-up: time < 6 hr, dose 2000 mg, route oral; conditions: plasma; in short: as §3
[32] = AUC (0 to 6 hrs) in human CSF with normal renal function at 2000 mg, po every 6 hrs measured after fifth dose by radioimmunoassay; type: ADME, organism-based; set-up: time < 6 hr, dose 2000 mg, route oral; in short: as §5
[33] = AUC (0 to 12 hrs) in human systemic circulation with chronic kidney disease at 1500 mg, po every 12 hrs measured after fifth dose by radioimmunoassay; type: ADME, organism-based; set-up: dose 1500 mg, time < 12 hr, route oral; conditions: plasma; in short: as §4
[34] = AUC (0 to 12 hrs) in human CSF with chronic kidney disease at 1500 mg, po every 12 hrs measured after fifth dose by radioimmunoassay; type: ADME, organism-based; set-up: time < 12 hr, dose 1500 mg, route oral; in short: as §6

- concentration (Homo sapiens [1]): 0.24 µM
- concentration (Homo sapiens [2]): 1.4 µM
- concentration (Homo sapiens [3]): 0.06 µM
- concentration (Homo sapiens [4]): 0.26 µM
- Cmax (Homo sapiens [5]): 0.32 µM
- Cmax (Homo sapiens [6]): 0.062 µM
- Cmax (Homo sapiens [7]): 1.6 µM
- Cmax (Homo sapiens [8]): 0.29 µM
- Tmax (Homo sapiens [9]): 3.5 h
- Tmax (Homo sapiens [10]): 2.4 h
- Tmax (Homo sapiens [11]): 4 h
- Tmax (Homo sapiens [12]): 7 h
- AUC (Homo sapiens [13]): 1.4 µM·h
- AUC (Homo sapiens [14]): 0.34 µM·h
- AUC (Homo sapiens [15]): 17 µM·h
- AUC (Homo sapiens [16]): 3.1 µM·h
- Ratio (Homo sapiens [17]): 0.2
- Ratio (Homo sapiens [18]): 0.19
Structure (SMILES): Nc1nc2c(nc(O)n2COCCO)c(=O)[nH]1

- concentration at 6 h [19]: 23 µM
- concentration at 12 h [20]: 48 µM
- concentration at 6 h [21]: 6.25 µM
- concentration at 12 h [22]: 13.3 µM
- Cmax [23]: 42 µM
- Cmax [24]: 7.8 µM
- Cmax [25]: 82 µM
- Cmax [26]: 16 µM
- Tmax [27]: 2.1 h
- Tmax [28]: 2.3 h
- Tmax [29]: 2 h
- Tmax [30]: 5.3 h
- AUC at 6 h [31]: 137 µM·h
- AUC at 6 h [32]: 37 µM·h
- AUC at 12 h [33]: 577 µM·h
- AUC at 12 h [34]: 159 µM·h
Structure (SMILES): Nc1nc2c(ncn2COCCO)c(=O)[nH]1 [ACYCLOVIR]
